Source: publication PMC2805915 (Nature medicine, 2009)

Key:
[1] = test system: Bcl6-dependent DLBCL cell lines; assay: Growth inhibition determination; type: cell-based, human; conditions: read-out: GI50 (concentration that inhibited the growth of the cell lines by 50% compared to control); 48 h; group of seven Bcl6-dependent DLBCL cell lines
Summary of the method: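 Cells seeded so untreated controls stayed in exponential growth through the 48 h exposure, then treated with 0.1–10 μM test compound or water vehicle in 10% serum medium. Viability read by resazurin reduction fluorescence (560Ex/590Em), with viable cells calculated from a standard curve and 6 replicates per condition, and verified by sulforhodamine B or ATP luminescence. Values normalized to controls. Experiments in triplicate. GI50 taken from dose-effect curves and reported as mean with 95% CI.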

[2] = test system: Bcl6-independent DLBCL cell lines; assay: Growth inhibition determination; type: cell-based, human; conditions: read-out: GI50 (concentration that inhibited the growth of the cell lines by 50% compared to control); 48 h; group of four Bcl6-independent DLBCL cell lines
Bcl6 [3] = assay: Bcl6 immunoblot in DLBCL cells; type: cell-based, human
Summary of the method: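 Farage, OCI-Ly7 and SU-DHL4 cells exposed 24 h to 0.1, 0.25, 0.5 or 1 μM test compound; OCI-Ly7 also given 0.5 μM for 4, 6, 12, 18, 24 and 48 h. Compound added from concentrated stock to 10% serum medium. Lysates immunoblotted for Bcl6 with N-terminal (N3) and C-terminal (C19) antibodies, actin as loading control.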

Bcl6 [4] = assay: Protein decay determination; type: cell-based, human; conditions: OCI-Ly7; 0.5 µM PU-H71 after Cycloheximide 5 μM
Summary of the method: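 OCI-Ly7 cells, control or test-compound treated, incubated with 5 μM cycloheximide over a time course. Bcl6 and actin immunoblotted at each point; Bcl6/actin ratio quantified by densitometry with untreated cells set at 100% and plotted against time.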

BCL6 mRNA = assay: mRNA decay determination; type: cell-based, human; conditions: OCI-Ly7; versus vehicle-treated cells
Summary of the method: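 OCI-Ly7 cells pretreated 2 h with 0.5 μM test compound or control, then actinomycin D added for a time course. BCL6 mRNA quantified by QPCR against a standard curve, normalized to untreated cells; three independent experiments averaged to derive half-life.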

[5] = test system: primary human DLBCL cells; assay: Primary cells treatment, viability; type: cell-based; conditions: 2.5 μM; 48 h; versus vehicle-treated controls
Summary of the method: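 Lymph node biopsies disrupted physically and separated by density gradient; cells kept in 80% RPMI/20% human serum with antibiotics, L-glutamine and HEPES. Exposed in triplicate to 2.5 μM test compound or water for 48 h. Viability read by ATP luminescence and dye exclusion, expressed as percent of vehicle control.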

Pharmacokinetic = type: in vivo; conditions: Farage xenograft mice, 75 mg per kg i.p.
Summary of the method: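 Mice bearing 1 cm3 Farage xenografts received a single 75 mg/kg i.p. dose of test compound; killed at 6, 12 and 24 h alongside controls. Serum, tumor and normal tissues assayed for compound concentration by HPLC-MS.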

OCI-Ly7 xenografts = assay: Mice xenotransplant study, OCI-Ly7; type: in vivo, SCID mice; conditions: 75 mg per kg per day; 20 days
SU-DHL6 xenograft = assay: Mice xenotransplant study, SU-DHL6; type: in vivo, SCID mice; conditions: 75 mg per kg per day; 20 days
Summary of the method: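 Additional cohort of SCID mice with s.c. OCI-Ly7 or SU-DHL6 xenografts held until mean tumor volume reached 500 mm3, then given test compound i.p. for 20 days; tumor volume followed by caliper every other day.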

Toledo xenografts = assay: Mice xenotransplant study, Toledo; type: in vivo, SCID mice; conditions: Bcl6-independent; similar dose (75 mg per kg per day)
[6] = test system: Farage, OCI-Ly7 and SU-DHL4 DLBCL xenografts; assay: Mice xenotransplant study, pooled; type: in vivo, SCID mice; conditions: 75 mg per kg per day
Summary of the method: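 Male SCID mice, 6–8 weeks old, injected s.c. in the left flank with 10^7 low-passage DLBCL cells. At palpable size (about 75–100 mm3, 24–33 days), pairs were randomized to vehicle or 75 mg/kg/day test compound i.p. (reconstituted in sterile water) for 10 days, n = 5 per arm per line. Caliper volume was measured every other day as (smallest diameter² × largest)/2. Mice were euthanized when ≥2 of 10 tumors reached 20 mm. Tumors were weighed and TUNEL-scored as apoptotic/total cells. Survival ran from treatment start to death or tenfold volume rise, by Kaplan-Meier with Cox's F test.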

[7] = Toxicity in xenografted mice; type: in vivo, SCID mice; conditions: 75 mg per kg per day, 10 days
Summary of the method: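 Xenografted SCID mice dosed i.p. at 75 mg/kg/day were weighed every other day. At euthanasia, blood was collected and tumors and other tissues were harvested, weighed and examined microscopically by pathologists.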

Mice toxicity studies = type: in vivo, Balb/c mice; conditions: 50 or 75 mg per kg per day; 10 days

CC(C)NCCCn1c(Sc2cc3c(cc2I)OCO3)nc2c(N)ncnc21 [PU-H71]
GI50 [1]: 1390 nM
GI50 [2]: 71 µM
Bcl6 protein abundance (Bcl6 [3]; 24 h, 0.1-1 μM, Farage, OCI-Ly7 and SU-DHL4): dose-dependent reduction
Bcl6 protein (immunoblot, antibodies N3 and C19) (Bcl6 [3]; OCI-Ly7, 0.5 μM, after 18 h): barely detectable
time for relative Bcl6 protein abundance to decrease from 100% to 50% (Bcl6 [4]): 5 h
increase in Bcl6 mRNA decay rate (BCL6 mRNA): 32%
cases among 21 DLBCLs with greater than 25% loss of viability [5]: 19
PU-H71 concentration in tumor (Pharmacokinetic; 6 h): 42.1 µg/g
PU-H71 concentration in tumor (Pharmacokinetic; 12 h): 27.6 µg/g
PU-H71 concentration in tumor (Pharmacokinetic; 24 h): 12 µg/g
PU-H71 in serum (Pharmacokinetic; after the 6 h timepoint): undetectable
tumor volume in steady phase (OCI-Ly7 xenografts): ~500 mm^3
tumor volume (SU-DHL6 xenograft): ≤ 100 mm^3
effect on xenograft growth (Toledo xenografts): no effect
DLBCL size and weight compared to control ([6]; 10 days): potently reduced
survival (tumor growth to critical mass as surrogate) v controls ([6]; n = 15, Cox's F test P < 0.0001): significantly prolonged
toxicity from behavioral, macroscopic or microscopic standpoints [7]: no evidence of toxicity
hematologic, renal or hepatic toxicity (blood counts, chemistry, liver function, thyroid hormone) (Mice toxicity studies): no evidence of hematologic, renal or hepatic toxicity
macroscopic or microscopic toxicity (Mice toxicity studies): no evidence of macroscopic or microscopic toxicity
